Experimental data published in ChEMBL document CHEMBL3396953, “Design, synthesis and biological evaluation of a class of bioisosteric oximes of the novel dual peroxisome proliferator-activated receptor α/γ ligand LT175” (Eur J Med Chem, 2015).
Calls of active or inactive are those of the source. The rule behind the calls is not given here.

Assays:
Format in all cases: cell-based
[1] = target: T1, Peroxisome proliferator-activated receptor alpha (Homo sapiens, UniProt Q07869); test: Agonist activity at GAL4-DNA binding domain fused human PPARalpha ligand binding domain expressed in human HepG2 cells assessed as receptor transactivation incubated for 20 hrs by luciferase reporter gene assay
T1 sequence (Q07869 whole entry): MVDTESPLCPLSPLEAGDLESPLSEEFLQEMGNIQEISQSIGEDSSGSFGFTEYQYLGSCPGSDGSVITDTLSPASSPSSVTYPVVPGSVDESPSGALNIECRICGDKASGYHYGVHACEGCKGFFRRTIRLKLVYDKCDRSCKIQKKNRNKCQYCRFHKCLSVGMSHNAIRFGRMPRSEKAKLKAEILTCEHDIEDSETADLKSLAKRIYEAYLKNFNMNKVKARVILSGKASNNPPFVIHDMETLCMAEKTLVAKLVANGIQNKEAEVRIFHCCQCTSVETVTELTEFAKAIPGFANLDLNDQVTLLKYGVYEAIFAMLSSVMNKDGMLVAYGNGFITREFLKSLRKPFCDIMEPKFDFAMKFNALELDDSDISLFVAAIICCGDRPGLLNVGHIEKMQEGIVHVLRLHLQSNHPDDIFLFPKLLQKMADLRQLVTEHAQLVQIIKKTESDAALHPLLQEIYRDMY
Outline: (§1)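 GAL4-PPARα-LBD chimera transiently expressed in HepG2 cells; 10⁵ cells/well seeded in triplicate, calcium-phosphate transfection after 24 h with GAL4-PPARα-LBD plasmid (30 ng), pGAL5TKpGL3 reporter (100 ng) and pCMVβgal (250 ng). Transfections repeated at least twice.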

[2] = target: T2, Peroxisome proliferator-activated receptor alpha (Homo sapiens) (UniProt Q07869); test: Agonist activity at GAL4-DNA binding domain fused human PPARalpha ligand binding domain expressed in human HepG2 cells assessed as receptor transactivation incubated for 20 hrs by luciferase reporter gene assay relative to Wy-14,643
T2 sequence (whole entry): T1 sequence (Q07869 whole entry)
Outline: as §1, with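 “ng). Efficacy expressed as percentage of maximum fold induction obtained with reference agonist Wy-14,643.” for “ng).”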

[3] = target: T3, Peroxisome proliferator-activated receptor gamma (Homo sapiens, UniProt P37231); test: Agonist activity at GAL4-DNA binding domain fused human PPARgamma ligand binding domain expressed in human HepG2 cells assessed as receptor transactivation incubated for 20 hrs by luciferase reporter gene assay
T3 sequence (P37231 whole entry): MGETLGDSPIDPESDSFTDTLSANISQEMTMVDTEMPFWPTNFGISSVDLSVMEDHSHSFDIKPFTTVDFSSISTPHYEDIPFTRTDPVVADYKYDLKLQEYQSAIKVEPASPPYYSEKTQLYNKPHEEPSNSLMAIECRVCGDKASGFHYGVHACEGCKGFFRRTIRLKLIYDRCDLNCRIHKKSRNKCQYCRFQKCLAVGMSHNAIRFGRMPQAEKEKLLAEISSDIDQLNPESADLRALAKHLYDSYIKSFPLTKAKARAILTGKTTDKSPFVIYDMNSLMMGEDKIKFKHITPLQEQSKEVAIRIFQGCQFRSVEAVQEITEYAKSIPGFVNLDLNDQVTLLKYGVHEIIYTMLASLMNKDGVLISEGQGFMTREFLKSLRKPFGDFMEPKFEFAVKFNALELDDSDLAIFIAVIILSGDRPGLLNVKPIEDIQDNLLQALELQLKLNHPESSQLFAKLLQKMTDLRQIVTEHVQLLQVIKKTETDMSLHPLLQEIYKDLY

[4] = target: T4, PPAR alpha/gamma (Homo sapiens) (UniProt P37231+Q07869); test: Agonist activity at PPARalpha/PPARgamma in human […] cells assessed as increase in HMGCS2 gene expression at 25 uM incubated for 1 day by quantitative PCR method relative to untreated control
Outline: (§2)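 HepaRG cells grown two weeks in William's E medium with 10% FCS, insulin, glutamine and hydrocortisone, then two weeks more with 2% DMSO. Hepatocyte-like cells detached by mild trypsinization and seeded at 2.6 × 10⁴ cells/cm². After 24 h they were starved 16 h without DMSO/FCS, then exposed 24 h to ligand. Total RNA assayed by real-time qPCR; vehicle-treated control set to 1; duplicate samples; two-way ANOVA with Bonferroni.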

[5] = target: T4, PPAR alpha/gamma (Homo sapiens); test: Agonist activity at PPARalpha/PPARgamma in human […] cells assessed as increase in CPT1A gene expression at 25 uM incubated for 1 day by quantitative PCR method relative to untreated control; outline: as §2
[6] = target: T4, PPAR alpha/gamma (Homo sapiens); test: Agonist activity at PPARalpha/PPARgamma in human […] cells assessed as increase in CD36 gene expression at 25 uM incubated for 1 day by quantitative PCR method relative to untreated control; outline: as §2
[7] = target: T4, PPAR alpha/gamma (Homo sapiens); test: Agonist activity at PPARalpha/PPARgamma in human […] cells assessed as increase in ANGPTL4 gene expression at 25 uM incubated for 1 day by quantitative PCR method relative to untreated control; outline: as §2
[8] = target: T4, PPAR alpha/gamma (Homo sapiens); test: Agonist activity at PPARalpha/PPARgamma in human […] cells assessed as increase in FABP4 gene expression at 25 uM incubated for 1 day by quantitative PCR method relative to untreated control; outline: as §2
[9] = target: T4, PPAR alpha/gamma (Homo sapiens); test: Agonist activity at PPARalpha/PPARgamma in human […] cells assessed as increase in FABP1 gene expression at 25 uM incubated for 1 day by quantitative PCR method relative to untreated control; outline: as §2

Structure (SMILES)	EC50 ([1]; read-out: EC50)	Emax [2]	EC50 ([3]; read-out: EC50)	further results
O=C(O)[C@H](Cc1ccccc1)Oc1ccc(/C=N/O)cc1	5.5 µM	98%	28 µM	–
O=C(O)[C@H](Cc1ccccc1)Oc1ccc(-c2ccccc2)cc1	–	100%	–	–
O=C(O)C(Cc1ccccc1)Oc1ccc(/C=N/O)cc1 (racemic)	7.75 µM	91%	43 µM	–
CO/N=C/c1ccc(OC(Cc2ccccc2)C(=O)O)cc1 (racemic)	7.8 µM	101%	12.8 µM	–
CCCO/N=C/c1ccc(OC(Cc2ccccc2)C(=O)O)cc1 (racemic)	7.3 µM	96%	7.9 µM	–
CCCCCCCO/N=C/c1ccc(OC(Cc2ccccc2)C(=O)O)cc1 (racemic)	–	–	–	EC50 ([1]; hepg2): Not Active
O=C(O)C(Cc1ccccc1)Oc1ccc(/C=N/OCc2ccccc2)cc1 (racemic)	6.8 µM	58%	2.1 µM	–
Cc1cccc(Nc2cc(Cl)nc(SCC(=O)O)n2)c1C [PIRINIXIC ACID]	–	–	–	EC50 ([3]; hepg2): Not Active
CN(CCOc1ccc(CC2SC(=O)NC2=O)cc1)c1ccccn1 (stereo unspecified) [ROSIGLITAZONE]	–	inactive	–	EC50 ([1]; hepg2): Not Active

More lines, main results first:

EC50 ([1]; read-out: EC50)	Emax [2]	EC50 ([3]; read-out: EC50)	Structure (SMILES)	further results
3.8 µM	91%	3.8 µM	CCCO/N=C/c1ccc(O[C@@H](Cc2ccccc2)C(=O)O)cc1	Activity [4]: Active; fold change (FC) [5]: 2; Activity [6]: Active; Activity [7]: Active; fold change (FC) [8]: 50; Activity [9]: Active
3.9 µM	68%	3.65 µM	CCCCO/N=C/c1ccc(OC(Cc2ccccc2)C(=O)O)cc1 (racemic)	–
4.2 µM	63%	5.6 µM	CC(C)O/N=C/c1ccc(OC(Cc2ccccc2)C(=O)O)cc1 (racemic)	–
3.8 µM	52%	4.5 µM	CC(C)CO/N=C/c1ccc(OC(Cc2ccccc2)C(=O)O)cc1 (racemic)	–
2.2 µM	48%	1.8 µM	O=C(O)C(Cc1ccccc1)Oc1ccc(/C=N/OCCc2ccccc2)cc1 (racemic)	–
1.4 µM	24%	1.25 µM	O=C(O)C(Cc1ccccc1)Oc1ccc(/C=N/OCCCc2ccccc2)cc1 (racemic)	–
5.2 µM	68%	9.4 µM	C/C(=N\O)c1ccc(OC(Cc2ccccc2)C(=O)O)cc1 (racemic)	–
1.2 µM	78%	12.4 µM	O=C(O)C(Cc1ccccc1)Oc1ccc(/C(=N/O)c2ccccc2)cc1 (racemic)	–
2.1 µM	24%	1 µM	CCCO/N=C(\c1ccccc1)c1ccc(OC(Cc2ccccc2)C(=O)O)cc1 (racemic)	–
0.22 µM	59%	0.68 µM	CCCO/N=C(/c1ccccc1)c1ccc(OC(Cc2ccccc2)C(=O)O)cc1 (racemic)	–
